Laboratory results as given in ChEMBL document CHEMBL1132578, “New peptidic cysteine protease inhibitors derived from the electrophilic alpha-amino acid aziridine-2,3-dicarboxylic acid” (J Med Chem, 1999).

Experiments:
[1] = target: Cathepsin B (Bos taurus) (UniProt P07688); assay: Evaluated for second-order rate constants for the inactivation of mammalian lysosomal cathepsin B.
[2] = target: T1, Pro-cathepsin H (Homo sapiens, UniProt P09668); assay: Inhibition constant for the non time dependent inhibition of Cathepsin H; no inhibition
T1 sequence (P09668 whole entry): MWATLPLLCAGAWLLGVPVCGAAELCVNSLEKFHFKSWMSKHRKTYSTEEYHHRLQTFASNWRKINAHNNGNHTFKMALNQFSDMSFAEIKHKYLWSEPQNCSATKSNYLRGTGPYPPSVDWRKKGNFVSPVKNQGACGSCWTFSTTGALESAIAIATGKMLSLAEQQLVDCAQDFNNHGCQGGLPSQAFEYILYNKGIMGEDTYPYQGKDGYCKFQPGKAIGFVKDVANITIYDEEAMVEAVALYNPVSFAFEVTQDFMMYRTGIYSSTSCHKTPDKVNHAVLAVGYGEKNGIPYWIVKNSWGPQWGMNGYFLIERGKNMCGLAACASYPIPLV

[3] = target: Procathepsin L (Homo sapiens) (UniProt P07711); assay: Evaluated for second-order rate constants for the inactivation of mammalian lysosomal cathepsin L.
[4] = target: T2, Papain (Carica papaya) (UniProt P00784); assay: Second-order rate constants for the inactivation of papain (vacuolar plant enzyme)
T2 sequence (whole entry): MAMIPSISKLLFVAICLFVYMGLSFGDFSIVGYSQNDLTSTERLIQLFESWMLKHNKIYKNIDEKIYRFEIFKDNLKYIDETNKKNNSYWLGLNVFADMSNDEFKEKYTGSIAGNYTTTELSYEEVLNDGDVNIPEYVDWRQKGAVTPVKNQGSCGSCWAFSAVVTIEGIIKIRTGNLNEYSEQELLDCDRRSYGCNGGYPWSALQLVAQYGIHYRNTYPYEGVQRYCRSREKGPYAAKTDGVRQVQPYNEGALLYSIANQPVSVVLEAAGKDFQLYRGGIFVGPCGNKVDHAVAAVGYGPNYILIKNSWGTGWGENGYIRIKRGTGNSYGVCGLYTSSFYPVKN
Summary of the method: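 Papain with L-BAPA (405 nm) in 50 mM phosphate pH 6.5, 5 mM EDTA, 5 mM cysteine, or with Z-Phe-Arg-AMC in phosphate pH 6.5 with DTT, EDTA, Brij 35; 25 °C. kobs at 3–7 inhibitor concentrations, continuous or dilution assay; k2nd = ki/Ki, or from linear kobs vs [I] when unsaturated; substrate-corrected (Km 2.5 mM L-BAPA, 0.09 mM Z-Phe-Arg-AMC).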

[5] = target: calpain I; assay: Inhibition constant for the non time dependent inhibition of calpain I
[6] = target: T1, Pro-cathepsin H; assay: Compound was evaluated for inhibition constant for the non-time dependent inhibition of Cathepsin H.
[7] = target: T2, Papain (Carica papaya); assay: pH dependency of inhibition of papain with the compound at pH 5.2 [I] = 17 uM, incubation time = 30 minutes, [S] = 1.49 mM L-BAPA, [E] = 0.5 mg m/L
Summary of the method: (§1)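 Papain (0.5 mg/mL) with 1.49 mM L-BAPA, with or without 17 µM inhibitor for 30 min, at pH 5.2–8.0 (citrate pH 4–6, phosphate pH 6–8), 25 °C; nitroanilide release read at 405 nm. Activities are means of five assays; percent inhibition compares inhibited and uninhibited activity.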

[8] = target: T2, Papain (Carica papaya); assay: pH dependency of inhibition of papain with the compound at pH 6.0 [I] = 17 uM, incubation time = 30 minutes, [S] = 1.49 mM L-BAPA, [E] = 0.5 mg m/L; summary of the method: as §1
[9] = target: T2, Papain (Carica papaya); assay: pH dependency of inhibition of papain with the compound at pH 6.5 [I] = 17 uM, incubation time = 30 minutes, [S] = 1.49 mM L-BAPA, [E] = 0.5 mg m/L; summary of the method: as §1
[10] = target: T2, Papain (Carica papaya); assay: pH dependency of inhibition of papain with the compound at pH 7.0 [I] = 17 uM, incubation time = 30 minutes, [S] = 1.49 mM L-BAPA, [E] = 0.5 mg m/L; summary of the method: as §1
[11] = target: T2, Papain (Carica papaya); assay: pH dependency of inhibition of papain with the compound at pH 8.0 [I] = 17 uM, incubation time = 30 minutes, [S] = 1.49 mM L-BAPA, [E] = 0.5 mg m/L; summary of the method: as §1
[12] = target: T2, Papain (Carica papaya); assay: pH dependency of inhibition of papain without the compound at pH 5.2 mean values from five assays.; summary of the method: as §1
[13] = target: T2, Papain (Carica papaya); assay: pH dependency of inhibition of papain without the compound at pH 6.0 mean values from five assays.; summary of the method: as §1
[14] = target: T2, Papain (Carica papaya); assay: pH dependency of inhibition of papain without the compound at pH 6.5 mean values from five assays.; summary of the method: as §1
[15] = target: T2, Papain (Carica papaya); assay: pH dependency of inhibition of papain without the compound at pH 7.0 mean values from five assays.; summary of the method: as §1
[16] = target: T2, Papain (Carica papaya); assay: Percent inhibition of papain by the compound at pH 5.2; conditions: concentration not given here; summary of the method: as §1
[17] = target: T2, Papain (Carica papaya); assay: Percent inhibition of papain by the compound at pH 6.0; conditions: concentration not given here; summary of the method: as §1
[18] = target: T2, Papain (Carica papaya); assay: Percent inhibition of papain by the compound at pH 6.5; conditions: concentration not given here; summary of the method: as §1
[19] = target: T2, Papain (Carica papaya); assay: Percent inhibition of papain by the compound at pH 7.0; conditions: concentration not given here; summary of the method: as §1
[20] = target: T2, Papain (Carica papaya); assay: Percent inhibition of papain by the compound at pH 8.0; conditions: concentration not given here; summary of the method: as §1
[21] = target: T3, Calpain-1 catalytic subunit (Homo sapiens, UniProt P07384); assay: Compound was evaluated for inhibition constant for the non-time dependent inhibition of Calpain 1; no inhibition; set-up: species or system Sus scrofa
T3 sequence (P07384 whole entry): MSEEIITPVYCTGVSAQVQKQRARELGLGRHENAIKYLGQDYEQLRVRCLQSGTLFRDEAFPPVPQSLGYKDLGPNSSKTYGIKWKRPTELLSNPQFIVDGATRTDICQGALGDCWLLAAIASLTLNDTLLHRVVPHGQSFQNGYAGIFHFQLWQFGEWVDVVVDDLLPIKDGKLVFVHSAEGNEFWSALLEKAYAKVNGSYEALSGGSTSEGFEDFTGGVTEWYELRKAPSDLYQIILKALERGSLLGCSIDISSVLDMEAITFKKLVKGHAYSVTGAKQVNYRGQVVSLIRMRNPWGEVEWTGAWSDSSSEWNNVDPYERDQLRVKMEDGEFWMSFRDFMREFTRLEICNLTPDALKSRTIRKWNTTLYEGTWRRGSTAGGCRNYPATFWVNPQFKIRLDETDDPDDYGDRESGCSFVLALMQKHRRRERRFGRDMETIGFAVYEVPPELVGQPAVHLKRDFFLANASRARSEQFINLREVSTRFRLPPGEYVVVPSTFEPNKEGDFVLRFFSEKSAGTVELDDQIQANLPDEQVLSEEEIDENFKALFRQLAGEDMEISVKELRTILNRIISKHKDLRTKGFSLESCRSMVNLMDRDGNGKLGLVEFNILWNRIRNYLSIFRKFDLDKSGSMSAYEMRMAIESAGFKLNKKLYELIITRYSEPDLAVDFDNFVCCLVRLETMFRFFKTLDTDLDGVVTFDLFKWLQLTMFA

[22] = target: T2, Papain (Carica papaya); assay: pH dependency of inhibition of papain without the compound at pH 8.0 mean values from five assays.; summary of the method: as §1
[23] = target: Cathepsin B (Bos taurus) (UniProt P07688)
[24] = target: Procathepsin L (Homo sapiens) (UniProt P07711); conditions: Paramecium tetraurelia
[25] = target: T2, Papain (Carica papaya)
[26] = target: T2, Papain (Carica papaya); remark: listed apart in the source
[27] = target: T2, Papain (Carica papaya); remark: listed apart in the source
[28] = target: T2, Papain (Carica papaya); remark: listed apart in the source

Sequence of Procathepsin L (Homo sapiens) (P07711 114-333 limits assumed): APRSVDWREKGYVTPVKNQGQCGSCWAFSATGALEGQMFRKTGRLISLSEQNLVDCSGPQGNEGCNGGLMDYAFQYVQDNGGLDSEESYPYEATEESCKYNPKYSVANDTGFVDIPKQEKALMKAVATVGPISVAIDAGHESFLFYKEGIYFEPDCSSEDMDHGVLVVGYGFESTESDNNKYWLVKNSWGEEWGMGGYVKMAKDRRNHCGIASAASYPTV

With `CCOC(=O)[C@@H]1[C@@H](C(=O)OCC)N1C(=O)[C@H](C)NC(=O)OCc1ccccc1` as the molecule, how does the ki/Ki [1] read?
The ki/Ki was 1.12 M⁻¹ s⁻¹.

And the Ki [2]?
The Ki was “Not Active”.

What about the ki/Ki [3] of the same molecule?
Its ki/Ki is 5.08 M⁻¹ s⁻¹.

What about the ki/Ki [4] of the same molecule?
Its ki/Ki is 1.22 M⁻¹ s⁻¹.

What about the Ki [5] of the same molecule?
The Ki was 160 µM.

Which results are given for `CCOC(=O)[C@@H]1[C@@H](C(=O)OCC)N1C(=O)[C@H](Cc1ccccc1)NC(=O)OC(C)(C)C`?
Ki [6]: 210 µM; Activity [7]: 1.86 mU/mL; Activity [8]: 1.38 mU/mL; Activity [9]: 0.98 mU/mL; Activity [10]: 0.75 mU/mL; Activity [11]: 0.75 mU/mL; Activity [12]: 6.54 mU/mL; Activity [13]: 7.33 mU/mL; Activity [14]: 7.38 mU/mL; Activity [15]: 7.33 mU/mL; inhibition [16]: 71.6%; inhibition [17]: 81.1%; inhibition [18]: 86.7%; inhibition [19]: 89.8%; inhibition [20]: 89.7%; Ki [21]: Not Active; Activity [22]: 7.31 mU/mL; ki/Ki [23]: 2.08 M⁻¹ s⁻¹; ki/Ki [24]: 1.08 M⁻¹ s⁻¹; ki/Ki [25]: 6.8 M⁻¹ s⁻¹; ki/Ki [26]: 1.2 M⁻¹ s⁻¹; ki/Ki [27]: 7.07 M⁻¹ s⁻¹; ki/Ki [28]: 6.83 M⁻¹ s⁻¹
